Published values collected from several papers.
Each line is one published result; the experiments were not run side by side. In brackets after ≈: the same amount, converted by molar mass.

SMILES	assay	test system	conditions	quantity	value
COc1cc(C2C3=C(COC3=O)N(CCO)c3cc4c(cc32)CCC4)cc(OC)c1OC (centres unmarked)	general toxicity	female C57BL/6 mouse	intraperitoneal, single dose	MTD	≥ 400 mg/kg
CC[C@H](C)[C@H]1C(=O)N[C@H]([C@H](C)O)C(=O)NCC(=O)N[C@@H](CC(C)C)C(=O)N2CCC[C@H]2C(=O)N[C@@H](Cc2ccc(O)cc2)C(=O)N[C@H](CC(C)C)C(=O)N2CCC[C@@H]2C(=O)NCC(=O)N[C@@H](Cc2ccc(O)cc2)C(=O)N1C		aqueous buffer	18 h, pH 7.4	solubility	933 µM (≈ 1020 µg/mL)
C/C=C1/CN2CC[C@@]34c5cc(O)ccc5N(C)[C@]35OC[C@@]4(C(=O)OC)[C@H]1C[C@H]25		Caco-2	10 µM, 2 h, pH 7.4	Papp B→A	30.9 ×10⁻⁶ cm/s
Cl.Cn1c(=O)n(CCCCN2CCC3(CC2)OCc2ccccc23)c2ccccc21		male Sprague-Dawley rat, brain	intravenous, 10 mg/kg	tissue/plasma ratio	0.48
CC(c1cncnc1)n1c(=S)[nH]c2ccc(Cl)cc2c1=O (centres unmarked)		Caco-2	10 µM, 90 min, pH 7.4	Papp B→A	38.4 ×10⁻⁶ cm/s
C/C=C1/CN2CC[C@]34C(=C(C(=O)OC)[C@H]1C[C@H]23)Nc1ccccc14		Caco-2	10 µM, 2 h, pH 7.4	Papp A→B	38.1 ×10⁻⁶ cm/s
O=c1c2cc(Cl)c(CO)cc2[nH]c(=S)n1Cc1cncnc1		Caco-2	10 µM, 90 min, pH 7.4	Papp A→B	14 ×10⁻⁶ cm/s
CC=CCC(C)C1OC(=O)C(C(C)C)N(C)C(=O)C(CC(C)C)N(C)C(=O)C(CC(C)C)N(C)C(=O)C(C)NC(=O)C(C)NC(=O)C(CC(C)C)N(C)C(=O)C(C(C)C)NC(=O)C(CC(C)C)N(C)C(=O)CN(C)C(=O)C(CC)NC(=O)C1NC (centres unmarked)		aqueous buffer	18 h, pH 7.4	solubility	91 µM (≈ 109 µg/mL)
